Source: PubChem (several laboratories)
Shown are actives, neighbours in structure and some others; about 1.7% of the full set was active somewhere.
MEX-5 binding = C. elegans MEX-5 TCR-2 RNA binding activity. Q9XUB2. hit rate 0.38% among 300,000. activity score (negative = inhibition of binding), % at 10 µM. MEX-5/FITC-TCR2 RNA binding, fluorescence polarization; active compounds read low;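 active = inhibition past about -25% in most replicates, and total fluorescence under double the plate's negative control median, limit read from the data; inconclusive = replicates evenly split on the limit, or fluorescence at least double controls; inactive = too little inhibition in most replicates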;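 note: 0% = DMSO and -100% = 5 µM competing unlabeled TCR2 RNA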
Target sequence (Q9XUB2 whole entry, looked up): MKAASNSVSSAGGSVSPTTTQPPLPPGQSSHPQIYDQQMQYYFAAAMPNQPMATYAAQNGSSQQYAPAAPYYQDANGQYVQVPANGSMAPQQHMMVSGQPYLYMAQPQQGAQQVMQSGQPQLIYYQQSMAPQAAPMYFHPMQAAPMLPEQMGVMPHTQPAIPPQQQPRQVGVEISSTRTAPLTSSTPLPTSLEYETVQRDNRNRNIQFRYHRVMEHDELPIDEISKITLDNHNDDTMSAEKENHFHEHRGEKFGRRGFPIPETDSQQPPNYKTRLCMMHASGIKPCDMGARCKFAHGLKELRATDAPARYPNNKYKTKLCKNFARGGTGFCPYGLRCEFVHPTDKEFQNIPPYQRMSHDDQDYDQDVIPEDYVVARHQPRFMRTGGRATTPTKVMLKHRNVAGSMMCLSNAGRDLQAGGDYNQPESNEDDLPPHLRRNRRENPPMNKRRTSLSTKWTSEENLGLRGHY
ZTA DNA inh = counter-screen for EBNA-1 inhibitors: inhibitors of Epstein-Barr virus ZTA. inhibition, % at 11 µM. hit rate 0.15% among 320,000. ZTA-DNA binding, fluorescence polarization. P03206; in the data active = inhibition above about 33%
HCV NS3 hel inh = HCV NS3 helicase inhibition | NS3 helicase DNA unwinding, Cy5 molecular beacon fluorescence | inhibition, % at 10.9 µM | hit rate 0.56% among 290,000;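 active = inhibition above the mean of all tested compounds plus 3 SD, set per campaign, cut at about 35% in these data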;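 note: 0% = DMSO wells and 100% = thioflavine S control wells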
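System: HCV NS3 helicase fragment; control set: DMSO and thioflavine S; technique: Cy5 fluorescence at 0 and 60 min, beacon hairpin quenching; reagent: beacon DNA duplex substrate plus ATP; replicates: singlicate; schedule: 1 h reaction at 25 °C, ATP-initiated; medium: MOPS buffer pH 6.5 with MgCl2, DTT, Tween20, BSA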
EBV gp42 inh = EBV gp42 inhibition | Q1HVG2 | hit rate 0.42% among 220,000 | inhibition, % (tested at 21.74 µM) | AID 1085 | Fluorescence polarization binding assay, mP read-out; in the data active = inhibition above about 50%
Target sequence (Q1HVG2 whole entry, looked up): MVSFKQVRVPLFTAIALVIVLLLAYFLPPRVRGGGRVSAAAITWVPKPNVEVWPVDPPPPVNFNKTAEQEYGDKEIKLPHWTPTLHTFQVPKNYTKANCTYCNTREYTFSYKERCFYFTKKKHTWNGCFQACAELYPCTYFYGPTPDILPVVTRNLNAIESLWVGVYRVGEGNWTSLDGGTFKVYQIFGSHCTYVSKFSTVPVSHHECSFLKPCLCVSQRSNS
core dimer inh = blocks dimerization of HCV core protein; TR-FRET GST/Flag-core106 dimerization, 1536-well; hit rate 0.33% among 300,000; inhibition, % at 5 µM; AID 1899;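 active = inhibition above the mean of all tested compounds plus 3 SD, set per screening campaign, cut at about 45% in these data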
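Assay system: Tagged HCV core106 pair (GST and Flag) | Buffer or medium: KF-containing HEPES buffer, pH 7.45, DTT, CHAPS, BSA | Also added: Eu donor and XL665 acceptor anti-tag antibodies | Dosing: One concentration, 5 µM, in 0.5% DMSO | Timing: 4 h at 22.5 °C | Technique: TR-FRET 671 and 617 nm emission | Repeats: Singlicate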
EBNA-1 inhibitor = blocks EBNA-1 binding to DNA. EBNA-1 DNA binding, fluorescence polarization. inhibition, % at 14.8 µM. hit rate 0.34% among 300,000; in the data active = inhibition above about 28%
EBNA-1 inh conf = EBNA-1 (EBV) inhibition, confirmation | hit rate 35% among 830 | inhibition, % at 14.8 µM | AID 2292 | Recombinant EBNA-1 DBD, Cy5-DNA fluorescence polarization | shares compounds with EBNA-1 inhibitor;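 active = mean inhibition across replicates above a set limit taken from the earlier primary screen, cut at about 28% in these data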;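 note: plate controls were EBNA-1 protein with DMSO for no effect and wells lacking EBNA-1 for full effect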
ZTA DNA inh trip = ZTA (EBV) inhibition, triplicate counter-screen. shares compounds with EBNA-1 inhibitor. Zta-ZRE DNA binding, Cy5 fluorescence polarization. inhibition, % at 11.1 µM. 830 tested, under 10 active. AID 2328;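 active = mean inhibition over triplicates above a set limit taken from the primary EBNA-1 screen, cut at about 37% in these data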;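 note: purified full length Zta protein with Cy5 labeled ZRE DNA probe; 0% = Zta with DMSO and 100% = wells lacking Zta protein; inhibitors lower polarization by freeing the labeled DNA probe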
ZTA inh confirm = EBV ZTA DNA binding inhibition, confirmation. shares compounds with ZTA DNA inh. Zta-ZRE DNA binding, fluorescence polarization. inhibition, % at 11.1 µM. hit rate 30% among 320. AID 2361;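 active = mean inhibition across triplicate runs above the hit threshold derived for the original primary screen, cut at about 33% in these data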;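 note: 0% = Zta with DMSO and 100% = wells lacking Zta protein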
EBNA1 counter = EBNA-1 DNA binding inhibition, counter-screen for ZTA; shares compounds with ZTA DNA inh; fluorescence polarization; inhibition, % at 14.8 µM; 320 tested, under 10 active; AID 2362; call rule not given here
Numbers without * were called inactive; ? = inconclusive; / = not tested or not shown; ! = not active in a repeat.

SMILES	MEX-5 binding	ZTA DNA inh	HCV NS3 hel inh	EBV gp42 inh	core dimer inh	EBNA-1 inhibitor	ZTA inh confirm	EBNA1 counter	others
O=C1c2ccccc2-c2onc3ccc(NCCCn4ccnc4)c1c23	?	49*	35	-41	-97	12	32	21
O=C(Nc1cccc(NC(=O)c2cccs2)c1)c1ccc(Br)cc1	4	13	3	/	3	70*	/	/	EBNA-1 inh conf=75*;ZTA DNA inh trip=9
Cc1nn(-c2ccccc2)c2sc(C(=O)OCn3nnc4ccccc4c3=O)cc12	0	-23	7	-13	4	35*	/	/	EBNA-1 inh conf=-3;ZTA DNA inh trip=-4
CCN1CCN(Cc2ccc(NC(=O)c3ccc(C)c(NC(=O)C(=O)c4c[nH]c5ccccc45)c3)cc2C(F)(F)F)CC1	3	40*!	-103	-24	-24	12	32	-7
O=C(c1ccc2c(=O)n(CC3CCCO3)c(=S)[nH]c2c1)N1CCN(c2ccccc2)CC1 (stereo unspecified)	-1	4	-7	-22	5	2	/	/
CCn1c(CSc2nccn2C)nc2cc(C(=O)O)ccc21	-19	38*	18	72*	-5	4	28	16
Cc1cc2occ(CC(=O)N(C)CC(=O)Nc3ccccc3Cl)c2cc1C	-4	-1	/	/	3	4	/	/
Cc1cc(C(=O)OCC(=O)c2c(N)n(C)c(=O)n(C)c2=O)c(C)n1-c1ccccc1	-2	-3	-7	-13	8	41*	/	/	EBNA-1 inh conf=82*;ZTA DNA inh trip=8
O=C(Nc1ccc(C(F)(F)F)cc1)C1CC(=O)N(c2ccc3c(c2)OCCO3)C1 (stereo unspecified)	0	65*	-2	-5	1	-4	0	-6
Cc1cc(C)c(NC(=O)CNC(=O)CN(C)Cc2ccc(Br)s2)c(C)c1	/	-3	/	/	/	/	/	/
CCNc1c([N+](=O)[O-])c(=O)oc2ccccc12	0	35*	3	-24	0	4	-9	-4
Cc1cccc(NC(=O)CCNS(=O)(=O)c2ccc3[nH]c(=O)oc3c2)c1	42	198*	4	/	-11	-5	-16	-5
CCOC(=O)C(C)Sc1ncc(-c2ccccc2)cn1 (stereo unspecified)	0	79*	3	-14	-2	-2	-2	-9
COc1ccc(N2CCN(S(=O)(=O)c3ccc(OC)cc3)CC2)cc1	0	99*	-1	-3	-2	21	7	13
Cc1cccc(C)c1NC(=S)NCCc1ccccn1	-3	34*	-5	-13	0	14	1	8
CCn1c(CNC(=O)c2cccc(C)c2)nnc1SCC(=O)NC1CCCC1	0	4	4	/	-1	-15	/	/
Cc1ccc(CN(C)C(=O)COc2ccc(S(=O)(=O)N3CCCC3)cc2[N+](=O)[O-])c(C)c1	/	12	/	/	/	/	/	/
O=C(CCCCCNc1nc(=S)[nH]c2ccccc12)NCCc1ccc(Cl)cc1	5	3	-7	-26	9	66*	/	/	EBNA-1 inh conf=68*;ZTA DNA inh trip=2
CC(=O)c1ccc(NC(=O)C(C)Sc2nnc(C3CCCCC3)o2)cc1 (stereo unspecified)	-1	7	5	/	1	-6	/	/
COc1ccc(CCNC(=O)CCc2cn(C)c3ccccc23)c(OC)c1OC	-2	1	2	/	4	1	/	/
COc1cccc(N2CC(C(=O)Nc3nnc(SCc4ccccn4)s3)CC2=O)c1 (stereo unspecified)	-8	-4	3	0	5	-4	/	/
COc1cc(-c2nc3cccc(C)n3c2NCC2CCCO2)ccc1O (stereo unspecified)	-1	-7	5	27	1	-9	/	/
C#CCOCCOCCOCCNc1nc(N2CCN(C(=O)CCCCCCCCCCNC(=O)[C@@H](CCSC)n3cc(CCO)nn3)CC2)nc(N2CCN(C(=O)CCCCCCCCCCNC(=O)[C@H]([C@@H](C)CC)n3cc(CCCCCN)nn3)CC2)n1	/	70*	/	/	1	13	43*	4
Cc1ccc(NC(=O)CCc2nnc(SCC(=O)Nc3ccccc3C)n2C)cc1Cl	-3	69*	-4	-26	4	-14	6	-1
Cc1ccc(/C=C2\SC(=S)N(CCC(=O)NNC(=O)c3cccc(O)c3)C2=O)cc1	-3	-4	3	/	22	8	/	/
SMILES	MEX-5 binding	ZTA DNA inh	HCV NS3 hel inh	EBV gp42 inh	core dimer inh	EBNA-1 inhibitor	ZTA inh confirm	EBNA1 counter	others
CC(SCc1ccccc1)C(=O)Nc1ccccc1F (stereo unspecified)	1	-10	1	/	-3	-8	/	/
CCOC(=O)C1=C(C)Nc2nc(SCC)nn2C1c1ccc(OC)cc1 (stereo unspecified)	4	2	-5	-12	-2	33*	/	/	EBNA-1 inh conf=6;ZTA DNA inh trip=2
CC(=C\c1ccccc1)/C=C1/SC(=O)N(CCCC(=O)Nc2ccc(C(=O)O)cc2)C1=O	-1	4	24	-9	21	-17	/	/
Cc1cccc(NC(=O)CN2C(=O)N/C(=C\c3ccc(N4CCOCC4)cc3)C2=O)c1	-2	12	0	-22	27	34*	/	/	EBNA-1 inh conf=11;ZTA DNA inh trip=10
Cc1ccc(C(C(=O)NCC2CCCO2)N(C(=O)c2snc(C(N)=O)c2N)c2ccccc2F)o1 (stereo unspecified)	-2	-13	24	/	-12	-7	/	/
CCN(CC)C(=O)NC1CC(=O)N(c2ccc(OC)cc2)C1 (stereo unspecified)	0	-4	4	-1	-4	-6	/	/
COc1ccccc1/C=C/C(=O)OCC(=O)c1c(N)n(C)c(=O)n(C)c1=O	0	-4	2	-14	3	48*	/	/	EBNA-1 inh conf=26;ZTA DNA inh trip=8
COc1ccc(-n2nc(C(=O)NCC(=O)NCc3cccc(F)c3)c3ccccc3c2=O)cc1Cl	1	22	5	/	13	28*	/	/	EBNA-1 inh conf=-7;ZTA DNA inh trip=6
COc1ccc(C(=O)OCC(=O)c2ccc(C3CCCCC3)cc2)cc1	0	-3	-1	1	1	-2	/	/
C=CCn1c(SCC(=O)NCc2ccco2)nc2ccccc2c1=O	0	11	1	-20	0	8	/	/
CC1CCCCC1NC(=O)CN1CCN(S(=O)(=O)c2ccc(Br)s2)CC1 (stereo unspecified)	/	10	/	/	/	/	/	/
CCCC(C)NC(=O)COc1ccc(Sc2ccc(OCC(=O)NC(C)CCC)cc2)cc1 (stereo unspecified)	2	5	-2	-14	9	-2	/	/
O=C(CC1SC(=O)N(c2ccccc2)C1=O)Nc1ccc(Cl)cc1 (stereo unspecified)	-1	7	30	-11	4	-7	/	/
C=CCn1c(SCC(=O)NC(=O)NCc2ccco2)nc2sc(CC)cc2c1=O	1	10	5	1	28	28*	/	/	EBNA-1 inh conf=-6;ZTA DNA inh trip=4
CCN(CC)S(=O)(=O)c1ccc(NC(=O)c2ccc(OCC3CCCO3)cc2)cc1 (stereo unspecified)	/	7	/	/	/	/	/	/
COc1ccccc1NS(=O)(=O)c1cc(NC(=O)CCNC(C)=O)ccc1N1CCCCC1	1	4	/	/	2	-9	/	/
